Compound activity: PubChem, several laboratories
AHR act – AHR activators, primary screen, cell-based, luminescence, luciferase reporter, human | AHR-responsive luciferase reporter cells | 2.5% of 320,000 active | AID 2796, 2010 | activation, % at 5 µM; in the data active means activation above about 47%
Arrestin-AP2 inh – inhibitors of beta-arrestin/AP2 binding, primary screen, biochemical, GPCR trafficking, flow cytometry. beta-arrestin 1 C-terminal peptide binding to AP2 beta2-adaptin appendage (human). FITC-arrestin peptide / GST-AP2 beads; AP2 beta2 appendage carries R879A mutation. inhibition, % at 10 µM. 0.31% of 340,000 active;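 active means inhibition above a set limit, near 3 SD of compounds lacking own fluorescence, cut at about 54% in these data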
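System: GST-AP2 R879A bound to glutathione beads, E. coli-expressed. Also added: 50 nM FITC-arrestin peptide. Schedule: compound with beads 12 min RT, then probe 1 h RT. Signal: bead flow cytometry, FITC channel. Read-out basis: percent response.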
APOBEC3G inh – APOBEC3G DNA deaminase inhibitors, primary screen, biochemical, fluorescence, single-stranded DNA substrate, uHTS | inhibition, % at 20 µM | recombinant A3G, ssDNA deamination FAM/TAMRA fluorescence | DNA dC->dU-editing enzyme APOBEC-3G (Homo sapiens), Q9HC16 | 0.28% of 330,000 active;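 active means inhibition of at least 40% at 20 µM, with no more than 30% in the related APOBEC3A deaminase screen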
Target sequence (Q9HC16 whole entry, looked up): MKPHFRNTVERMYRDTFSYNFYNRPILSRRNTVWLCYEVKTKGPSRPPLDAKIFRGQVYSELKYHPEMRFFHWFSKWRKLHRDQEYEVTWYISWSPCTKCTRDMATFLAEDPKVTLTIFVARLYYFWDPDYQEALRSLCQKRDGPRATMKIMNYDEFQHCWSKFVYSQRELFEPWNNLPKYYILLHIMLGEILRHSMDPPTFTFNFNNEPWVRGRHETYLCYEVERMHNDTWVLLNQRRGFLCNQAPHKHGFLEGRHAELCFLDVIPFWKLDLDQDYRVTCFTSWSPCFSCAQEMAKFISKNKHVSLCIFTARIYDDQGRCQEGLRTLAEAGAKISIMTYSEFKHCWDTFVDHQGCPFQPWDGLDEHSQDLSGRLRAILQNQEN
UCH37 DUB inh – inhibitors of human UCH37 deubiquitinase, primary screen, biochemical, Ub-AMC cleavage, fluorescence | Ubiquitin carboxyl-terminal hydrolase isozyme L5 (Homo sapiens), Q9Y5K5 | purified proteasome/UCH37 | inhibition, % (concentration not given with the values) | 0.33% of 330,000 active;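 active means mean inhibition over replicate wells above about 20%, limit read from the data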
Target sequence (Q9Y5K5 whole entry, looked up): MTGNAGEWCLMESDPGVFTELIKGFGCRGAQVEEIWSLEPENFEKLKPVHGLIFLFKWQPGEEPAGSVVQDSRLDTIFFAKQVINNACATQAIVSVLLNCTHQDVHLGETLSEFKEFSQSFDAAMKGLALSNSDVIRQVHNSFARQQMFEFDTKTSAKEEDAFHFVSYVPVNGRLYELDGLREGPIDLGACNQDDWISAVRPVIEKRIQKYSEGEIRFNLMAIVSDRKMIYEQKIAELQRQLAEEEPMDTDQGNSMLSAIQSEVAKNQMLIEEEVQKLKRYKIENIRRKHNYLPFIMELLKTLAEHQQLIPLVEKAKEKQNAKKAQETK
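System: Proteasome-associated human UCH37 deubiquitinase; Input: 0.15 nM proteasome in added enzyme buffer; Also added: Ub-AMC substrate from 1 µM stock; Incubation: 30 min compound-proteasome preincubation then 25 min substrate reaction, room temperature; Detection: fluorescence, ex 355 nm, em 460 nm; Read-out: % inhibition of Ub-AMC cleavage fluorescence; Benchmarks: no-proteasome and no-compound wells.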
PolyA inhibitor – polyadenylation inhibitors in yeast reporter cells, primary screen, luminescence, S. cerevisiae; 0.02% of 300,000 active; activity score, % at 12 µM; S. cerevisiae SKY197-pL101 polyadenylation reporter, beta-gal luminescence; efflux-impaired pdr1/pdr3 knockout yeast; score 100 = 6 SD above DMSO; AID 1875, 2009;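 active means lowest replicate activity score at least 50, where 100 means six control SD above control mean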;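 further: yeast exposed to compound for 9 h at 30 °C; higher score means more reporter readthrough which indicates perturbed polyadenylation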
APOBEC3A inh – APOBEC3A ssDNA deaminase inhibitors, primary screen, selectivity assay for APOBEC3G inhibitor project, biochemical, FAM/TAMRA oligo cleavage fluorescence; recombinant A3A, FAM/TAMRA ssDNA deamination fluorescence; inhibition, % at 20 µM; AID 493011, 2011; 0.41% of 330,000 active;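 active means at least 40% inhibition at 20 µM here, with at most 30% in a related deaminase screen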
Numbers stand for hits; n = inactive; x = not tested or not shown. Most compounds without a hit are left out; they make up all but 3.4% or so of the library.

SMILES | AHR act | Arrestin-AP2 inh | APOBEC3G inh | UCH37 DUB inh | PolyA inhibitor | APOBEC3A inh
COCc1ccc(CN2CCC(C(=O)Nc3cccc(-c4cscn4)c3)CC2)o1 | n | n | n | n | n | n
CN(C(=O)COC(=O)Cc1c[nH]c2ccccc12)c1c(N)n(Cc2ccccc2)c(=O)[nH]c1=O | n | n | n | n | x | n
COc1cc(N/C(N)=N/c2nc(C)cc(C)n2)cc(OC)c1 | 65 | n | n | x | n | n
CC1(C)N([O-])c2cc([N+](=O)[O-])ccc2[N+]1=O | n | n | n | 57 | x | n
Cc1cccc(C=NNC(=O)c2ccc(Cl)cc2)c1O | x | x | x | n | x | x
Nc1nonc1-n1nnc(C(=O)NN=Cc2ccccc2F)c1CN1CCOCC1 | x | x | x | n | x | x
Cc1cccc(Nc2nc(-c3sc(C)nc3C)cs2)c1 | 70.0 | n | n | n | n | n
O=C1CN(C(=O)c2ccc(Br)o2)C(c2ccccc2)c2cc(Br)ccc2N1 (configuration not stated) | 70.5 | n | n | n | n | n
Cc1nn(C)c(C(=O)NN=Cc2ccc(-c3ccccc3)cc2)c1Cl | x | x | x | n | x | x
Nn1cc(-c2ccccc2)nc1SCC(=O)Nc1ccc2c(c1)OCO2 | 69 | n | n | n | n | n
COc1ccc2c(c1)C1=NN(/C(C)=C/C(C)=O)C(c3ccc(F)cc3)C1CC2 (configuration not stated) | 69 | n | n | n | n | n
C=CCOc1ccc(C(CC)=NO)cc1OC | x | x | x | n | x | x
COc1ccc(C=N/N=C2/NC(=O)C(CC(=O)NC(C)C)S2)cc1 (configuration not stated) | x | x | x | n | x | x
Oc1ccc(-c2nc3ccccc3s2)cc1 | 55 | n | n | n | n | n
C=C(C)C(O)COc1c2occc2c(OC)c2ccc(=O)oc12 (configuration not stated) | 54.6 | n | n | n | x | n
CC(/C=C/c1ccc2c(c1)OCO2)=NNC(=O)c1ccc(C)nc1 | x | x | x | n | x | x
Cc1ccc2nc(SC(C)C(=O)N3CCCC3)[nH]c2c1 (configuration not stated) | 73 | n | n | n | n | n
CON=CC(=NNc1ccc(OC)cc1)C(=O)c1ccccc1 | x | x | x | n | x | x
Cc1cc(C)cc(-n2c(C)cc(C=NNC(=O)CSc3ncccn3)c2C)c1 | x | x | x | n | x | x
Cn1nc(C(=O)N2CCCC2)c2ccccc2c1=O | n | n | n | n | n | n
O=C(NN=C/C=C/c1ccco1)c1ccncc1 | x | x | x | n | x | x
COc1ccc(CN(CCN(C)C)c2ccccn2)cc1 | n | n | n | n | n | n
Cc1ccc(C)c(-n2c(C)cc(C=NNC(=O)c3c(C)nc4cc(C)ccn34)c2C)c1 | x | x | x | n | x | x
O=C(Nc1ccc2c(c1)OCCO2)C1CCCN(S(=O)(=O)c2cccs2)C1 (configuration not stated) | n | n | n | n | n | n
O=C(NNC(=S)NCc1ccccc1)c1ccccc1OC(F)F | n | n | n | n | n | n
SMILES | AHR act | Arrestin-AP2 inh | APOBEC3G inh | UCH37 DUB inh | PolyA inhibitor | APOBEC3A inh
Cc1ccc(CN(C(=O)c2ccccc2[N+](=O)[O-])C2CCS(=O)(=O)C2)o1 (configuration not stated) | n | n | n | n | n | n
CC(NC(=O)C[n+]1cccc(Br)c1)c1ccccc1 (configuration not stated) | n | n | n | n | n | n
Cc1cc(C=NNC(=O)CC(=O)NC2CCCCC2)c(C)n1-c1ccc(Cl)cc1 | x | x | x | n | x | x
O=C(CSc1nnc2ccc(-c3cccnc3)nn12)Nc1ccc(F)cc1F | 79 | n | n | n | n | n
COc1cc(OC)cc(C(=O)Nc2cccnc2)c1 | 59.5 | n | n | n | n | n
Cc1ccnc(NC(=O)c2cnc(Cl)c(Cl)c2)c1 | 58.1 | n | n | n | n | n
COc1ccc(/C(=N/Nc2ncnc3ccccc23)C(=O)O)cc1 | 72.9 | n | n | x | n | n
COc1ccc(S(=O)(=O)N(CC(=O)NN=Cc2ccccc2C(=O)O)c2ccccc2OC)cc1 | x | x | x | n | x | x
c1ccc2sc(-c3ccc4c(c3)OCO4)nc2c1 | 65 | n | n | n | x | n
Cc1sc2nc(CSCC(=O)NC(C)(C)C)[nH]c(=O)c2c1C | n | 54.7 | n | n | n | n
O=C(NN=Cc1ccc[nH]1)c1ccccc1OCc1ccccc1Cl | x | x | x | n | x | x
c1ccc2c(c1)CC/C2=N/Nc1nc2ccccc2[nH]1 | 48 | n | n | x | n | n
Cc1csc2ncc(C(=O)Nc3ccc(C(F)(F)F)cc3)c(=O)n12 | 58 | n | n | n | n | n
O=C(NN=Cc1cccc(Br)c1)c1ccc(Br)cc1 | x | x | x | n | x | x
Cc1ccccc1C=NNC(=O)Cc1ccc(Cl)cc1 | x | x | x | n | x | x
CCCC(=O)Nc1ccc(C(=O)NN=Cc2cccnc2)cc1 | x | x | x | n | x | x
COc1cc(N2CCCC2)c(OC)cc1/C=C(/C#N)c1cccc(F)c1 | 69 | n | x | x | n | x
COc1cc(-c2cc(-c3ccc(O)cc3)nc(N)c2C#N)ccc1O | n | n | n | n | n | n
CCN1CCC2(CC1)C(C#N)=C(N)Oc1c2sc2nc(C)cc(C)c12 | 63 | n | n | n | n | n
Cc1ccc(NS(=O)(=O)c2ccc(N/N=C/c3ccncc3)c([N+](=O)[O-])c2)c(C)c1 | 48.2 | n | n | x | n | n
CC(C)OCc1c(C(=O)Nc2nccs2)oc2ccccc12 | 57 | n | n | x | n | n
COc1ccccc1NC(=O)c1oc2ccc(C)cc2c1C | 60 | n | n | n | n | n
COc1ccc(-c2cc(C(=O)N/N=C/c3ccc4c(c3)OCO4)c3ccccc3n2)c(OC)c1 | 49 | n | n | x | n | n
CC(=O)Nc1ccc(NC(=O)CNC(=O)COc2ccccc2)cc1 | n | n | n | n | n | n
Oc1nc(Nc2cccc(Cl)c2)sc1/C=C1\C=Nc2ccccc21 | 117 | n | n | n | n | n
SMILES | AHR act | Arrestin-AP2 inh | APOBEC3G inh | UCH37 DUB inh | PolyA inhibitor | APOBEC3A inh
O=C(/C=C/c1cccc([N+](=O)[O-])c1)NCc1cccnc1 | 63 | n | n | n | n | n
COc1ccc(-n2c(Cc3cccn3C)nnc2SCC(=O)NCc2ccco2)cc1 | 66 | n | n | n | n | n
CC(C)(C)c1ccc(C(=O)N/C(=C\c2cccc([N+](=O)[O-])c2)C(=O)Nc2cccc(C(=O)O)c2)cc1 | 67.5 | n | n | n | n | n
COc1ccc(OC)c(/C=N/Nc2cc(C)nc(N3CCOCC3)n2)c1 | 67.8 | n | n | x | n | n
COc1cc(C=NNC(=O)c2nonc2N)c(OC)cc1Br | x | x | x | n | x | x
Clc1cccc(C=NNc2ncnc3ccccc23)c1 | x | x | x | n | x | x
S=c1[nH]nc(-c2cc(-c3ccccc3)n[nH]2)n1N=Cc1ccc(Cl)cc1 | x | x | x | n | x | x
CCOc1cc(C=NNC(=O)c2ccc(NC(=O)C(C)(C)C)cc2)ccc1OC(=O)c1ccc(OC)cc1 | x | x | x | n | x | x
COc1ccc(O)c(C=NNC(=O)CCC(=O)Nc2ccc(F)cc2)c1 | x | x | x | n | x | x
